This is an account of results in PMC12700136 (Journal of medicinal chemistry, 2025).

For assay [1], the target named is T1, ClpP (Homo sapiens, UniProt Q16740). Briefly: Thermal shift assay. The format is binding. The note with it: MDA-MB-468 lysates; for ClpP binding/stabilization by TSA (comparison in words): heated at 67 °C, WB. In outline:
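Test compound at increasing concentrations added to 10 μg MDA-MB-468 lysate, 15 min at 23 °C. Heated 67 °C for 3 min, precipitated 3 min at 23 °C, spun 14,000 rpm, 20 min, 4 °C. Soluble ClpP detected by anti-ClpP immunoblot against unheated and no-compound controls; quantified as mean ± SD of two independent experiments.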

Assay [2] concerns the target T1, ClpP. The assay is described as follows: Thermal shift assay. The format is cell-based. The note with it: MDA-MB-468 cells treated 30 min. In outline: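 MDA-MB-468 cells seeded at 1 million per well the day before, then exposed to test compound for 30 min at 37 °C. Washed in PBS, scraped into PBS with […] inhibitors, heated 67 °C for 3 min, lysed by freeze–thaw, spun 14,000 rpm 20 min at 4 °C. Soluble ClpP immunoblotted; normalized quantification, mean ± SD of two independent experiments.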

Assay [3] deals with purified human ClpP (hClpP) (Homo sapiens, UniProt Q16740). The assay is described as follows: Differential scanning fluorimetry. The format is binding. The note with it: vs DMSO. Put shortly: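 Human ClpP lacking mitochondrial sequence, expressed in E. coli BL21(DE3) as N-terminal 2x(His6-thrombin)-SUMO-TEV fusion (1 mM IPTG, 4 h, 37 °C), cobalt-resin purified. Protein at 0.5 mg/mL final in 25 mM Tris-HCl pH 7.5 with SYPRO Orange; held 25 °C 2 min, ramped 25–95 °C at 0.05 °C/s. ΔTm versus DMSO; mean ± SD, four independent experiments.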
Chain of purified human ClpP (hClpP) (Q16740 57-277): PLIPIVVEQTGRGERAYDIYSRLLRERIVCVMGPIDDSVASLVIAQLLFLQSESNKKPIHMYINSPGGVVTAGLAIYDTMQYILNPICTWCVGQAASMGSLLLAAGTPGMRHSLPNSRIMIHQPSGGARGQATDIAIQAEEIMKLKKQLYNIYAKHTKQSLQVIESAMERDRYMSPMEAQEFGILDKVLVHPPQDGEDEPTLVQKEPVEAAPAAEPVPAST
A general note: DSF heats the sample and reads unfolding from a dye or from intrinsic fluorescence.

Another assay relates to DAP13. The assay is described as follows: DAP13 degradation assay. It counts as cell-based, human. The note with it: 24 h, MDA-MB-468 cells.
Assay [4] has as its system MDA-MB-468 cells. Briefly: Seahorse mitochondrial respiration assay. It counts as cell-based, human. The note with it: 50 nM for 12, 24 and 48 h. Put shortly: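 Cells were plated at 250,000 per well and treated for 12, 24 or 48 h. One hour before reading, medium was changed to XF DMEM (1 mM pyruvate, 2 mM glutamine, 10 mM glucose, pH 7.4). The Mito Stress Test used final 1 μM oligomycin, 1 μM FCCP and 0.5 μM antimycin A. OCR was read at baseline and after sequential oligomycin, FCCP and rotenone additions.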

Assay [5] deals with MDA-MB-468 cells. The assay is described as follows: Western blot analysis of apoptosis markers. The format is cell-based, human. The note with it: 1 μM, 72 h. In outline:
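MDA-MB-468 cells exposed to vehicle or 1 μM test compound for 72 h. Lysates probed by immunoblot for apoptosis markers including caspase-3. Blots representative of two independent experiments.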

Assay [6] concerns MDA-MB-468 cells. Briefly: Flow-cytometry-based apoptosis detection. It counts as cell-based, human. The note with it: 1 μM, 72 h. In outline:
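MDA-MB-468 cells given DMSO or 1 μM test compound for 72 h at 37 °C, 5% CO2. Washed twice in FACS buffer (50 mM PBS, 2 mM EDTA, 2% FBS), stained with fixable viability dye eFluor 780 for 30 min at 4 °C, washed, then analysed by flow cytometry for dead-cell labelling.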

For assay [7], the system named is MDA-MB-468 cells. Briefly: Viability assay. The format is cell-based, human. The note with it: read-out: IC50 (viability); MDA-MB-468 (wild-type), 72 h. In outline: (§1)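 Cells (DMEM/F12 + GlutaMax, 10% FBS, 1% pen-strep) seeded at 5,000 per well 24 h before dosing, in quadruplicate. Medium replaced with test compound-containing medium for 72 h. Viability read after 3 h AlamarBlue incubation by colorimetric change, normalized to vehicle control. IC50 from curves; mean ± SD of three independent experiments.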

The test system of a further assay is MDA-MB-231 cells. Briefly: Viability assay. The format is cell-based, human. The note with it: read-out: IC50 (viability); MDA-MB-231, 72 h. Put shortly:
as §1

A further assay concerns SK-BR-3 cells. The assay is described as follows: Viability assay. It counts as cell-based, human. The note with it: read-out: IC50 (viability); SK-BR-3, 72 h. In outline: as §1
For the next assay, the system named is MCF-7 cells. The assay is described as follows: Viability assay. The format is cell-based, human. The note with it: read-out: IC50 (viability); MCF-7, 72 h. In outline:
as §1

The subject of the next assay is BT-474 cells. Briefly: Viability assay. The format is cell-based, human. The note with it: read-out: IC50 (viability); BT-474, 72 h. In outline: as §1
Assay [8] has as its system ONC212-resistant MDA-MB-468 cells. The assay is described as follows: Viability assay. The format is cell-based, human. Put shortly: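 Resistant MDA-MB-468 line selected by continuous 50 nM reference ClpP agonist, medium changed every 3 days. Cells expanded drug-free and re-exposed over several cycles until growth exceeded death. Wild-type and resistant cells seeded at 5,000 per well, quadruplicate, and dosed 72 h. AlamarBlue read after 3 h, normalized to vehicle; mean ± SD, three independent experiments.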

T1 sequence (Q16740 57-277): as above

Consider `CN(C)CCCCCc1cc(C(F)(F)F)ccc1CN1C(=O)C2=C(CCN(Cc3cccc(C#N)c3)C2)N2CCN=C12` [Compound 7, 3-((4-(2-(5-(Dimethylamino)pentyl)-4-(trifluoromethyl)-benzyl)-5-oxo-1,2,4,5,8,9-hexahydroimidazo[1,2-a]pyrido[3,4-e]pyrimidin-7(6H)-yl)methyl)benzonitrile], for which, at ClpP [1], the “ClpP binding/stabilization by TSA (comparison in words)” value (from here on “ClpP binding/stabilization by TSA”) is recorded as “recovered to the same level as that of compound 2”.

With `O=C1C2=C(CCN(Cc3ccccc3)C2)N2CCN=C2N1Cc1ccc(C(F)(F)F)cc1` [ONC212, reference compound], the “concentration at which ClpP was stabilized (TSA)” value at ClpP [1] is ≥ 2.5 µM. The “concentration at which ClpP was stabilized (TSA in live cells)” value at ClpP [2] came to 0.63 µM. Besides, in assay [3], the “thermal shift of purified hClpP (DSF)” value is “very significant thermal shift”. Moreover, in the assay with DAP13 (25 nM), the DAP13 degraded result is recorded as “did not significantly degrade DAP13”. For the same compound, the “DAP13 degradation at high concentrations” value with DAP13 (100, 150 and 200 nM) is “degraded DAP13”. Besides, in the assay on MDA-MB-468 cells [4], the “effect on basal respiration, ATP generation and maximal respiration” value is “significantly affected these mitochondrial functions only at 48 h”. Besides, the “protein levels of full-length caspase 3 and PARP” value in the assay on MDA-MB-468 cells [5] is on record as “reduction”. In the assay on MDA-MB-468 cells [6], the “late-stage apoptosis (eFluor 780)” value is “effectively induced late-stage apoptosis”. In addition, the IC50 (as a rule, the concentration needed to halve the response being measured) is 35.2 nM in the assay with MDA-MB-468 cells [7]; 50.5 nM in the assay on MDA-MB-231 cells; 115 nM with SK-BR-3 cells; 63.7 nM with MCF-7 cells; 32.7 nM in the assay on BT-474 cells; 351 nM in assay [8] (read-out: IC50 (viability), ONC212-resistant MDA-MB-468, 72 h). Moreover, the “increase in the IC50 value, resistant vs wild-type cells” value in assay [8] (ONC212-resistant vs wild-type MDA-MB-468, 72 h) is “approximately 10 fold”.

As for `CC(=O)NCCCCCc1cc(C(F)(F)F)ccc1CN1C(=O)C2=C(CCN(Cc3ccccc3)C2)N2CCN=C12` [Compound 5, N-(5-(2-((7-Benzyl-5-oxo-1,2,6,7,8,9-hexahydroimidazo[1,2-a]pyrido[3,4-e]pyrimidin-4(5H)-yl)methyl)-5-(trifluoromethyl)-phenyl)pentyl)acetamide], the “ClpP binding/stabilization by TSA” value at ClpP [1] is “much reduced binding to ClpP”.

In the case of `NCCCCCc1cc(F)ccc1CN1C(=O)C2=C(CCN(Cc3ccccc3)C2)N2CCN=C12` [Compound 3, 4-(2-(5-Aminopentyl)-4-fluorobenzyl)-7-benzyl-2,4,6,7,8,9-hexahydroimidazo[1,2-a]pyrido[3,4-e]pyrimidin-5(1H)-one], at ClpP [1], the “ClpP binding/stabilization by TSA” value is “weaker ClpP binding”.

Regarding `CC(=O)NCCOc1cc(C(F)(F)F)ccc1CN1C(=O)C2=C(CCN(Cc3cccc(C#N)c3)C2)N2CCN=C12` [Compound 10, N-(2-(2-((7-(3-Cyanobenzyl)-5-oxo-1,2,6,7,8,9-hexahydroimidazo[1,2-a]pyrido[3,4-e]pyrimidin-4(5H)-yl)-methyl)-5-(trifluoromethyl)phenoxy)ethyl)acetamide], on ClpP [1], the “ClpP binding/stabilization by TSA” value is on record as “decreased ClpP binding compared to 9 but similar to ONC212”.

As to `CC(=O)NCCCCCc1cc(C(F)(F)F)ccc1CN1C(=O)C2=C(CCN(Cc3cccc(C#N)c3)C2)N2CCN=C12` [Compound 6, N-(5-(2-((7-(3-Cyanobenzyl)-5-oxo-1,2,6,7,8,9-hexahydroimidazo[1,2-a]pyrido[3,4-e]pyrimidin-4(5H)-yl)-methyl)-5-(trifluoromethyl)phenyl)pentyl)acetamide], the “ClpP binding/stabilization by TSA” value at ClpP [1] was “much reduced binding to ClpP”.

On to `CNC(=O)CN(C)CCCCCc1cc(C(F)(F)F)ccc1CN1C(=O)C2=C(CCN(Cc3cccc(C#N)c3)C2)N2CCN=C12` [Compound 8, 2-((5-(2-((7-(3-Cyanobenzyl)-5-oxo-1,2,6,7,8,9-hexahydroimidazo[1,2-a]pyrido[3,4-e]pyrimidin-4(5H)-yl)-methyl)-5-(trifluoromethyl)phenyl)pentyl)(methyl)amino)-N-methylacetamide], for which the “ClpP binding/stabilization by TSA” value at ClpP [1] is “recovered to the same level as that of compound 2”.

Consider `N#Cc1cccc(CN2CCC3=C(C2)C(=O)N(Cc2ccc(C(F)(F)F)cc2CCCCCN)C2=NCCN23)c1` [Compound 2, 3-((4-(2-(5-Aminopentyl)-4-(trifluoromethyl)benzyl)-5-oxo-1,2,4,5,8,9-hexahydroimidazo[1,2-a]pyrido[3,4-e]pyrimidin-7(6H)-yl)methyl)benzonitrile], for which, at ClpP [1] (TSA), the “improvement in ClpP binding compared to ONC212 and compound 1” value is on record as “approximately 2 fold”.

Take `NCCCCCc1cc(C(F)(F)F)ccc1CN1C(=O)C2=C(CCN(Cc3ccccc3)C2)N2CCN=C12` [Compound 1, 4-(2-(5-Aminopentyl)-4-(trifluoromethyl)benzyl)-7-benzyl-2,4,6,7,8,9-hexahydroimidazo[1,2-a]pyrido[3,4-e]pyrimidin-5(1H)-one]: the “ClpP binding/stabilization by TSA” value on ClpP [1] is “marginally improved binding to ClpP compared to ONC212”.
